# Calls of active or inactive are those of the source. The calls are words filed in the database; no cut-off is given here.
# Tests used:
# [1] = system: Human immunodeficiency virus 1; assay: Antiviral activity against HIV1 infected in human CEM-SS cells assessed as inhibition of virus-induced cytopathic effect after 6 days by XTT assay; type: functional, organism-based; conditions: for EC50: Human immunodeficiency virus 1, CEM-SS, 144 h
# In short: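 NCI XTT-tetrazolium primary anti-HIV screen. CEM-SS cells kept in phenol red-free RPMI 1640 with 5% FBS, gentamicin and 2 mM L-glutamine; 1 × 10⁴ cells per well infected with HIV-1 RF (Haitian variant) at MOI 0.6. Compounds predissolved in DMSO, diluted in medium; AZT positive control. Quadruplicate infected wells, 6 days, 37 °C, 5% CO₂; cell growth by XTT; EC50 and maximal protection derived.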
# CEM-SS = assay: Cytotoxicity against human CEM-SS cells assessed as growth inhibition after 6 days by XTT assay; type: cell-based; conditions: 144 h
# In short: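 Uninfected CEM-SS cells (1 × 10⁴ per well, duplicate wells) grown alongside the infected cultures in phenol red-free RPMI 1640 with 5% FBS, gentamicin and 2 mM L-glutamine. Compounds diluted from DMSO into medium. Incubation 6 days at 37 °C under 5% CO₂; growth estimated by XTT read-out; IC50 derived.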
# Peritoneal macrophage [2] = assay: Antiinflammatory activity against C57BL6J mouse peritoneal macrophages assessed as inhibition of LPS-induced NO production incubated for 1 hr followed by stimulation with LPS for 24 hrs by Griess assay; type: functional, cell-based
# In short: (§1)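 Mouse peritoneal macrophages stimulated with lipopolysaccharide; nitric oxide production measured following an earlier protocol. Test compounds taken from 30 mM DMSO stocks and diluted to 1–30 μM final. Dexamethasone in DMSO served as positive control.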
# Peritoneal macrophage [3] = assay: Antiinflammatory activity against C57BL6J mouse peritoneal macrophages assessed as inhibition of LPS-induced NO production at 30 uM incubated for 1 hr followed by stimulation with LPS for 24 hrs by Griess assay; type: functional; in short: as §1
Compound,%max [1],EC50 [1],IC50 (CEM-SS),IC50 (Peritoneal macrophage [2]),inhibition [1],inhibition at 30 µM (Peritoneal macrophage [3])
CCCCC[C@@]1(O)C(C)=C(C)C(=O)[C@H]1CO (relative stereo),86%,34 µM,79 µM,28 µM,–,–
C/C1=C/C2=C(CC(C)(C)C2)[C@H](C)CC[C@@H]1O,–,–,–,–,inactive,< 50%
CCOC(=O)CC[C@]1(O)OC(=O)C(C)=C1C,–,–,–,–,inactive,< 50%
CCO[C@@]1(CCCCCCCCCCCCC(=O)O)OC(=O)C(C)=C1C,–,–,–,–,inactive,< 50%
CC(=O)CC/C=C(/C)C[C@@H]1CC(C)(C)CC1=O,–,–,–,–,inactive,< 50%
C[C@@H]1CC[C@]2(O)O[C@]13CC(C)(C)CC3=C[C@@]2(C)O,–,–,–,–,inactive,< 50%
CCCC[C@@H]1C(=O)C(C)=C(C)[C@]1(O)CCC(=O)OCC,–,–,–,24 µM,inactive,–
COC(=O)C(C)CCCC1(C)CCc2c(C)c(O)c(C)c(C)c2O1 (stereo not given),–,–,–,–,inactive,< 50%
CC1=C[C@@]2(C=C(C)[C@@H]3CC[C@@]4(C)Oc5cc(C)c(O)cc5[C@@H]2[C@@H]34)OC1=O,–,–,–,–,inactive,< 50%
CCOC(=O)CCCCCCCCCCCC[C@]1(O)OC(=O)C(C)=C1C,–,–,–,–,inactive,< 50%
C/C(=C\CC[C@]1(C)C=Cc2cc(O)c(C)cc2O1)Cc1cc(C)co1 [CAPILLOBENZOPYRANOL],–,–,–,–,inactive,< 50%
CCCCC[C@]1(O)OC(=O)C(C)=C1C,–,–,–,–,inactive,< 50%
CCOC(=O)C1=CN2CC[C@]3(O)c4ccccc4N([C@H]1C)[C@H]23,–,–,–,–,inactive,< 50%
COC(=O)C(C)CCCC(C)(O)CCC1=C(C)C(=O)C(C)=C(C)C1=O (stereo not given),–,–,–,–,inactive,< 50%
CCCCC[C@@]1(O)C(C)=C(C)C(=O)[C@H]1COCC (relative stereo),75%,30 µM,66 µM,26 µM,–,–
C=C1C(=O)C(C)=C(C)[C@@]1(O)CCCCC,52%,5.8 µM,6.3 µM,–,–,< 50%
CCCC[C@@H]1C(=O)C(C)=C(C)[C@]12CCC(=O)O2,–,–,–,–,inactive,< 50%
